Bioassay records deposited in PubChem by several laboratories.
M1 antagonist = antagonists of rat M1 muscarinic receptor; 64,000 compounds, 3.4% hits; CHO-M1 cells, Fluo-4 calcium, ACh EC80 antagonist mode; stronger effect = lower value; B-score at 10 µM;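 active = calcium fluorescence response, raw or row-and-column corrected B-score, differing from the plate sample mean either way at a set confidence level, mostly lower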
BAP1 inh = inhibitors of BAP1 deubiquitinase, primary screen, biochemical, Ub-AMC fluorescence, kinetic; recombinant BAP1, Ub-AMC hydrolysis fluorescence kinetic; stronger effect = lower value; calls only at 20 µM; 72,000 compounds, 0.48% hits; AID 436, 2006;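 active = activity remaining at or below 50% of control, provided the compound also passes the data quality filters; inactive = the rest, including low values that fail the filters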;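 also: 100% = DMSO wells rate and 0% = substrate alone blank rate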
M1 ag = M1 muscarinic receptor agonists, primary screen, CHO-M1 cells, Fluo-4 calcium, agonist mode; Muscarinic acetylcholine receptor M1; Fluo-4 calcium fluorescence; stronger effect = higher value; B-score at 10 µM; 64,000 compounds, 3% hits; AID 626, 2007;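 active = fluorescence rise, raw or as B-score row- and column-corrected plate score, outside the 99.7% band of its plate's samples, either direction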
HEK293 NFkB inh = inhibitors of PMA/ionomycin-induced NF-kB reporter, primary screen, antigen receptor NF-kB inhibitor project, cell-based, HEK-293 luciferase reporter, luminescence | HEK-293 NF-kB luciferase reporter | inhibition, % at 3 µM | 62,000 compounds, 0.21% hits | AID 465, 2006;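 active = inhibition above the mean of all tested compounds plus 3 SD, cut at about 40% in these data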;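 also: 0% = stimulated DMSO wells and 100% = 10 µM reference inhibitor 5653914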
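Signal: luciferase luminescence; Material: HEK-293 cells with stable firefly luciferase reporter driven by four HIV NF-kB elements; Probe or stimulus: PMA with ionomycin; Replication: tested once; Times: 1 h compound pretreatment, then 16 h stimulation at 37 °C, 5% CO2; Benchmarks: DMSO and 10 µM reference inhibitor; Evaluation: per-plate % inhibition versus controls.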
HER2 expr 66K = inhibitors of Her2 protein expression, primary screen, SKBR-3 cells, AlphaScreen, 66K library; HER2 level % of control, % at 10 µM; SKBR-3 HER2 protein level, 18-24 h; stronger effect = lower value; 65,000 compounds, 0.69% hits; AID 645, 2007;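 active = HER2 level under 5% of the carrier-only control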;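 also: 100% = DMSO carrier and 0% = 500 nM PU-H71 HSP90 inhibitor; lower value means stronger loss of Her2 protein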
Target sequence (P04626 whole entry, looked up): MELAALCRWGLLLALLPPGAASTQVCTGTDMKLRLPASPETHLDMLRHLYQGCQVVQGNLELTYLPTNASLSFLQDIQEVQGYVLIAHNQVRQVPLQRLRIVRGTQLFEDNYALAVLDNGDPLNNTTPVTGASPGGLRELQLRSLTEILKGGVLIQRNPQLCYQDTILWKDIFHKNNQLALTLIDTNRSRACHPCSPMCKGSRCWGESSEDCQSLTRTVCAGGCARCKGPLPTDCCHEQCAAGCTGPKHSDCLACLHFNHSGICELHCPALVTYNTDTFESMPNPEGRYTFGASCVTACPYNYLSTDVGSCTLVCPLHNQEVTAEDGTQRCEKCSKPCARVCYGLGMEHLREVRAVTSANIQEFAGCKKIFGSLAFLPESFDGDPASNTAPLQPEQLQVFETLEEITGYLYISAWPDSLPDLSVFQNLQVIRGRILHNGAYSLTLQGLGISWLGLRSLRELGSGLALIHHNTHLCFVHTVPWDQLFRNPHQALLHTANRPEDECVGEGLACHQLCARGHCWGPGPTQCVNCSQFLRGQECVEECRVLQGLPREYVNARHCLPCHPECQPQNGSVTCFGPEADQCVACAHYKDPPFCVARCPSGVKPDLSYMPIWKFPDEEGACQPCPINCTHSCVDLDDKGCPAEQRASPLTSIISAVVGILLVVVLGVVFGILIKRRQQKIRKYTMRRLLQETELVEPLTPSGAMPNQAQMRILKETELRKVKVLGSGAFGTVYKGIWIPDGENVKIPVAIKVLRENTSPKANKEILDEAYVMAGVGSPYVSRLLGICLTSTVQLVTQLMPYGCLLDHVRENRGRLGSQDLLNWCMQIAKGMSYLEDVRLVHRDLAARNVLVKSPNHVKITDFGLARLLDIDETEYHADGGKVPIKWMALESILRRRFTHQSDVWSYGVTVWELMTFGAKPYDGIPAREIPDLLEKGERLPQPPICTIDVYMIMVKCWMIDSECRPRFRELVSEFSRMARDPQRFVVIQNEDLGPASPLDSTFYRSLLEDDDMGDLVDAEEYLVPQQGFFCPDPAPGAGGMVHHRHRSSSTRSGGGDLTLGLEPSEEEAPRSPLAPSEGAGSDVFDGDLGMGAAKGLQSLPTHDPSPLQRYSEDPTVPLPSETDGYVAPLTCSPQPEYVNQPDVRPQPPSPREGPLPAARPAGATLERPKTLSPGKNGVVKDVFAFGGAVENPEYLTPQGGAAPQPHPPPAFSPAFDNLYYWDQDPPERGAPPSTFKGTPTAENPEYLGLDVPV
JNK3 inh = JNK3 kinase activity inhibitors, primary screen, biochemical, human, purified enzyme; 60,000 compounds, 0.61% hits; Mitogen-activated protein kinase 10 (Homo sapiens), P53779; AID 746, 2007; HTS; inhibition, % at 8 µM; in the data active = inhibition above about 17%;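 also: 0% = DMSO and 100% = reference inhibitor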
M1 antag confirm = rat M1 muscarinic receptor antagonists, confirmation, CHO cells, Fluo-4 calcium, duplicate | shares compounds with M1 antagonist | ACh EC80 antagonism; stronger effect = lower value | calcium response (max-min fluorescence) at 10 µM | 1,700 compounds, 43% hits;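 active = calcium response below the same-plate mean of wells given acetylcholine alone at its 80%-effect dose, minus 3 SD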;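 also: raw fluorescence intensity difference in arbitrary instrument units and not normalized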
mGluR4 antag = human mGluR4 response to M1 antagonist hits, M1 allosteric modulator project, cell-based, antagonist mode, secondary assay 1; shares compounds with M1 antagonist; CHO-mGluR4 calcium flux, Fluo-4 fluorescence, glutamate EC80; stronger effect = lower value; fluorescence response (max-min) at 10 µM; 1,700 compounds, 0.9% hits; AID 678, 2007;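 active = fluorescence response below the plate's average for near-maximal glutamate wells, less 3 SD of those wells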;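 also: raw unnormalized fluorescence span taken in the window right after glutamate addition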
Numbers without * were called inactive; i = inactive; x = not tested or not shown. The list is not random: actives were taken first. Their share in the collection is about 6.6%.

SMILES	M1 antagonist	BAP1 inh	M1 ag	HEK293 NFkB inh	HER2 expr 66K	JNK3 inh	M1 antag confirm	mGluR4 antag
Cc1ccc2occ(CN3CCN(c4ccccc4)CC3)c(=O)c2c1	-3.4*	i	1.1	9	92	1	508*	223
Cc1ccc(N2C(=O)C3C4C=CC(C5CC45)C3C2=O)c(C)c1 (configuration not stated)	x	i	x	x	x	x	x	x
N=c1c(C(=O)NCc2ccccc2)cc2c(=O)n3ccccc3nc2n1CCCN1CCOCC1	-1.6	x	0.095	6	120	-3	x	x
O=C(CCS(=O)(=O)c1cccc2nonc12)N1CCN(c2ccc(F)cc2)CC1	-6.9*	x	0.04	14	208	x	622	303
COC(=O)c1oc2c(c1C)C1(CCC2)SCCS1	-6.8*	i	1.2	9	79	-9	259*	183
Cc1ccc(S(=O)(=O)N2CCC(C(=O)N3CCN(Cc4ccccc4)CC3)CC2)cc1	-0.065	i	-1.1	14	104	-8	x	x
CCn1c2ccccc2c2nc3cc(OC)c(OC)cc3nc21	-5.7*	i	1.5	25	44	3	462	154*
Cc1ccc(C(C(=O)NC2CCCC2)N(Cc2cccnc2)C(=O)c2snc(C(N)=O)c2N)o1 (configuration not stated)	-0.32*	x	-0.028	16	82	-1	600	221
CCOC(=O)N1CCC(NS(=O)(=O)c2ccc3c(c2)C(C)(C)C(=O)N3C)CC1	-17*	i	0.46	9	94	0	579	240
Cn1c(Cl)nc2ccccc21	-0.11	i	0.2	2	99	10	x	x
COc1ccc(NC2=NC3(CCCCC3)N=C(N)N2)cc1	-0.023	i	0.37	3	71	0	x	x
c1ccc(CNc2ccc3c(c2)ncn3C2CCCCC2)nc1	-4.9*	i	0.82	5	111	-6	622	251
COC(=O)c1ccc(C2C(C(=O)OC(C)C)=C(C)N=C3SCCC(=O)N32)cc1 (configuration not stated)	-0.13	i	-0.22	7	93	3	x	x
Clc1ccccc1OCCCCn1ccnc1	0.31	i	2.2	-8	104	-2	x	x
CCCn1c(=N)c(C(=O)NCc2ccc3c(c2)OCO3)cc2c(=O)n3cccc(C)c3nc21	-10*	i	2.6	11	34	-2	54*	240
CC(C)CCNC(=O)C(C)N(Cc1ccc(F)cc1)C(=O)c1ccc(CN2CCCCC2)o1 (configuration not stated)	-3.2*	i	-0.14	10	90	3	595	219
Cc1ccc(NC(=O)COC(=O)C2CC2C)c(S(=O)(=O)N2CCCCC2)c1 (configuration not stated)	-2.8*	i	-0.44	14	110	-1	645	233
CC(C)c1ccc(N2C(=O)[C@@H]3Cc4ccccc4CN3C2=O)cc1	-1.3*	i	-0.81	15	107	-8	667	257
O=c1[nH]c(=O)n(CCO)c2nnn(Cc3ccccc3)c12	-3.3*	i	-1.3	6	81	0	579	244
CCOc1nc(C#N)nc(N2CCCCC2)n1	-1.2*	i	-1.6	26	59	-5	430*	234
COC(=O)C1=C(C)N=C2SCCC(=O)N2C1/C=C/c1ccccc1 (configuration not stated)	-4.5*	i	0.59	7	118	-6	253*	222
O=C(CN1C(=O)COc2ccccc21)N(Cc1ccccc1)Cc1ccccn1	-0.24	i	-0.16	18	90	0	x	x
O=C(CCN1CCN(c2ccccc2F)CC1)Nc1ccccc1F	-0.51	i	-0.21	7	117	1	x	x
COc1ccc2oc(=Nc3ccc(C)cc3)c(C(=O)NC(C)=O)cc2c1	x	i	x	x	x	x	x	x
O=C(c1cccs1)c1cn(CC(=O)N2CCc3ccccc3C2)c2ccccc12	-7.2*	x	-0.56	6	110	5	699	175
SMILES	M1 antagonist	BAP1 inh	M1 ag	HEK293 NFkB inh	HER2 expr 66K	JNK3 inh	M1 antag confirm	mGluR4 antag
COc1ccccc1C1Oc2ccccc2C2CC(c3ccccc3)=NN21 (configuration not stated)	x	i	x	x	x	x	x	x
COc1cc(-c2c(C#N)c(N)nc3c2CCCC3)ccc1O	0.8	i	0.96	5	91	12	x	x
Cc1ccc(C)c(OCCCN2CCCC2)c1	-3*	i	-1.8	13	155	7	511*	265
N#Cc1nc(COc2ccc(-c3ccccc3)cc2)oc1NCCCN1CCOCC1	-3*	i	-1.2	4	69	-5	545	237
CCOc1ccc(C(=O)Nc2cccc(C(=O)Nc3cccc4ccccc34)c2)cc1Br	x	i	x	x	x	x	x	x
CCCSc1nnc(NC(=O)Nc2ccccc2)s1	-0.69	i	-0.078	x	87	1	x	x
CCn1c(SCC(=O)Nc2ccc(NC(C)=O)cc2)nnc1C1CC1	0.28	i	-0.72	10	114	-13	x	x
Cc1cc(OCCCCCNCCO)cc(C)c1Cl	-3.8*	i	-1.7	23	75	0	534	234
Cc1c(N(C(=O)Nc2ccccc2)C2=NCC(C)S2)c(=O)n(-c2ccccc2)n1C (configuration not stated)	-4.4*	i	0.66	10	110	2	604	242
O=C(c1cnn2c1NC(c1ccc(Br)cc1)CC2C(F)(F)F)N1CCN(C(c2ccccc2)c2ccccc2)CC1 (configuration not stated)	x	i	x	x	x	x	x	x
N=c1c2c3c(sc2ncn1CCN1CCOCC1)CCCCC3	-0.79	i	0.057	23	91	1	x	x
C=C(C)C1CC=C(CN2CCC(C(=O)OCC)CC2)CC1 (configuration not stated)	-3.7*	i	4.2	9	112	3	422*	238
CC(C)Sc1nc(SCC(=O)NCc2ccco2)c2c3c(sc2n1)COC(C)(C)C3	-1.9*	x	0	4	77	x	681	214
Cc1ccc(C(C(=O)NC2CCCCC2)N2CCCC2)cc1 (configuration not stated)	-3.8*	x	-1	11	14	x	461*	253
